Residues, ends and D or L forms follow the SMILES beside them.
biological target: T1, Dopamine receptor (Bos taurus) (UniProt Q95136+P20288); assay: In vitro ability to enhance the binding of [3H]ADTN to dopamine receptor obtained from bovine caudate membranes at a concentration of 10E-10 M
Summary of the method: (§1)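 Striatal synaptosomal membranes from bovine caudate incubated with [3H]ADTN with or without (control) peptide at 10^-12–10^-4 M, in triplicate, 37°C for 10 min, no preincubation; filtered, filters counted by liquid scintillation. Nonspecific binding defined with 10 μM (+)-butaclamol. Result expressed as percent enhancement over control; average ± SEM of three or four experiments; unpaired t-test on dpm.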

Compared with `NC(=O)CN1CC[C@H](NC(=O)C2CCCN2)C1=O` (some centres not stated), `NC(=O)CN1CCC[C@@H](NC(=O)C2CCCN2)C1=O` (some centres not stated) is lower in Increase: 24.4% for the first, 3% for the second.

`NC(=O)CN1OC[C@H](NC(=O)C2CCCN2)C1=O` (some centres not stated) and `NC(=O)CN1C[C@H](NC(=O)C2CCCN2)C1=O` (some centres not stated) are the same in Increase: 2.5% for the first, 2.5% for the second.

Compared with `NC(=O)CN1C(=O)C[C@H](NC(=O)C2CCCN2)C1=O` (some centres not stated), `NC(=O)CN1CCCC[C@@H](NC(=O)C2CCCN2)C1=O` (some centres not stated) is higher in Increase: 3.3% for the first, 15% for the second.

biological target: T1, Dopamine receptor (Bos taurus); assay: In vitro ability to enhance the binding of [3H]ADTN to dopamine receptor obtained from bovine caudate membranes at a concentration of 10E-5 M; summary of the method: as §1

First: NC(=O)CN1CC[C@H](NC(=O)C2CCCN2)C1=O (some centres not stated)
Second: NC(=O)CN1CCC[C@@H](NC(=O)C2CCCN2)C1=O (some centres not stated)
The Increase of the first is lower: 1.6% for the first, 18% for the second.

Going from `NC(=O)CN1OC[C@H](NC(=O)C2CCCN2)C1=O` (some centres not stated) to `NC(=O)CN1C[C@H](NC(=O)C2CCCN2)C1=O` (some centres not stated), the Increase falls from 37% to 22%.

Compared with `NC(=O)CN1C(=O)C[C@H](NC(=O)C2CCCN2)C1=O` (some centres not stated), `NC(=O)CN1CCCC[C@@H](NC(=O)C2CCCN2)C1=O` (some centres not stated) is lower in Increase: 33% for the first, 27% for the second.

biological target: T1, Dopamine receptor (Bos taurus); assay: In vitro ability to enhance the binding of [3H]ADTN to dopamine receptor obtained from bovine caudate membranes at a concentration of 10E-12 M; summary of the method: as §1

First: NC(=O)CN1CC[C@H](NC(=O)C2CCCN2)C1=O (some centres not stated)
Second: NC(=O)CN1CCC[C@@H](NC(=O)C2CCCN2)C1=O (some centres not stated)
The Increase of the first is higher: 2.2% for the first, 2% for the second.

Going from `NC(=O)CN1OC[C@H](NC(=O)C2CCCN2)C1=O` (some centres not stated) to `NC(=O)CN1C[C@H](NC(=O)C2CCCN2)C1=O` (some centres not stated), the Increase falls from 2% to 1.5%.

Molecule `NC(=O)CN1C(=O)C[C@H](NC(=O)C2CCCN2)C1=O` (some centres not stated) has an Increase of 4%.

biological target: T1, Dopamine receptor (Bos taurus); assay: In vitro ability to enhance the binding of [3H]ADTN to dopamine receptor obtained from bovine caudate membranes at a concentration of 10E-4 M; summary of the method: as §1

First: NC(=O)CN1CC[C@H](NC(=O)C2CCCN2)C1=O (some centres not stated)
Second: NC(=O)CN1CCCC[C@@H](NC(=O)C2CCCN2)C1=O (some centres not stated)
The Increase of the first is lower: 1.4% for the first, 17% for the second.

Going from `NC(=O)CN1OC[C@H](NC(=O)C2CCCN2)C1=O` (some centres not stated) to `NC(=O)CN1C[C@H](NC(=O)C2CCCN2)C1=O` (some centres not stated), the Increase rises from 7% to 9.5%.

In the case of `NC(=O)CN1C(=O)C[C@H](NC(=O)C2CCCN2)C1=O` (some centres not stated), the Increase is reported as 13%.

biological target: T1, Dopamine receptor (Bos taurus); assay: In vitro ability to enhance the binding of [3H]-ADTN to dopamine receptor obtained from bovine caudate membranes at a concentration of 10E-7 M; summary of the method: as §1

First: NC(=O)CN1CC[C@H](NC(=O)C2CCCN2)C1=O (some centres not stated)
Second: NC(=O)CN1CCC[C@@H](NC(=O)C2CCCN2)C1=O (some centres not stated)
The Increase of the first is lower: 5.6% for the first, 16% for the second.

Going from `NC(=O)CN1OC[C@H](NC(=O)C2CCCN2)C1=O` (some centres not stated) to `NC(=O)CN1C[C@H](NC(=O)C2CCCN2)C1=O` (some centres not stated), the Increase falls from 30% to 8%.

Compared with `NC(=O)CN1C(=O)C[C@H](NC(=O)C2CCCN2)C1=O` (some centres not stated), `NC(=O)CN1CCCC[C@@H](NC(=O)C2CCCN2)C1=O` (some centres not stated) is lower in Increase: 42% for the first, 38% for the second.

biological target: T1, Dopamine receptor (Bos taurus); assay: In vitro ability to enhance the binding of [3H]ADTN to dopamine receptor obtained from bovine caudate membranes at a concentration of 10E-8 M; summary of the method: as §1

First: NC(=O)CN1CC[C@H](NC(=O)C2CCCN2)C1=O (some centres not stated)
Second: NC(=O)CN1CCC[C@@H](NC(=O)C2CCCN2)C1=O (some centres not stated)
The Increase of the first is lower: 9.2% for the first, 11% for the second.

Going from `NC(=O)CN1OC[C@H](NC(=O)C2CCCN2)C1=O` (some centres not stated) to `NC(=O)CN1C[C@H](NC(=O)C2CCCN2)C1=O` (some centres not stated), the Increase falls from 14% to 5%.

Going from `NC(=O)CN1C(=O)C[C@H](NC(=O)C2CCCN2)C1=O` (some centres not stated) to `NC(=O)CN1CCCC[C@@H](NC(=O)C2CCCN2)C1=O` (some centres not stated), the Increase rises from 13.5% to 35%.

biological target: T1, Dopamine receptor (Bos taurus); assay: In vitro ability to enhance the binding of [3H]-ADTN to dopamine receptor obtained from bovine caudate membranes at a concentration of 10E-11 M; summary of the method: as §1

First: NC(=O)CN1CC[C@H](NC(=O)C2CCCN2)C1=O (some centres not stated)
Second: NC(=O)CN1CCC[C@@H](NC(=O)C2CCCN2)C1=O (some centres not stated)
The Increase of the first is higher: 12% for the first, 4% for the second.

Going from `NC(=O)CN1OC[C@H](NC(=O)C2CCCN2)C1=O` (some centres not stated) to `NC(=O)CN1C(=O)C[C@H](NC(=O)C2CCCN2)C1=O` (some centres not stated), the Increase rises from 2% to 5.5%.

With `NC(=O)CN1CCCC[C@@H](NC(=O)C2CCCN2)C1=O` (some centres not stated) the Increase was 8%.

biological target: T1, Dopamine receptor (Bos taurus); assay: In vitro ability to enhance the binding of [3H]ADTN to dopamine receptor obtained from bovine caudate membranes at a concentration of 10E-6 M; summary of the method: as §1

Going from `NC(=O)CN1CC[C@H](NC(=O)C2CCCN2)C1=O` (some centres not stated) to `NC(=O)CN1CCC[C@@H](NC(=O)C2CCCN2)C1=O` (some centres not stated), the Increase rises from 2.8% to 43%.

`CC(C)C[C@H](NC(=O)[C@@H]1CCCN1)C(=O)NCC(N)=O` (H-Pro-Leu-Gly-NH2) and `NC(=O)CN1C[C@H](NC(=O)C2CCCN2)C1=O` (some centres not stated) are the same in Increase: 27% for the first, 27% for the second.

Compared with `NC(=O)CN1OC[C@H](NC(=O)C2CCCN2)C1=O` (some centres not stated), `NC(=O)CN1C(=O)C[C@H](NC(=O)C2CCCN2)C1=O` (some centres not stated) is lower in Increase: 54% for the first, 38% for the second.

For `NC(=O)CN1CCCC[C@@H](NC(=O)C2CCCN2)C1=O` (some centres not stated), the Increase was 61%.

biological target: T1, Dopamine receptor (Bos taurus); assay: In vitro ability to enhance the binding of [3H]ADTN to dopamine receptor obtained from bovine caudate membranes at a concentration of 10E-9 M; summary of the method: as §1

Going from `NC(=O)CN1CC[C@H](NC(=O)C2CCCN2)C1=O` (some centres not stated) to `NC(=O)CN1CCC[C@@H](NC(=O)C2CCCN2)C1=O` (some centres not stated), the Increase falls from 23% to 4%.

Compared with `NC(=O)CN1OC[C@H](NC(=O)C2CCCN2)C1=O` (some centres not stated), `NC(=O)CN1C[C@H](NC(=O)C2CCCN2)C1=O` (some centres not stated) is lower in Increase: 6.8% for the first, 3.9% for the second.

Going from `NC(=O)CN1C(=O)C[C@H](NC(=O)C2CCCN2)C1=O` (some centres not stated) to `NC(=O)CN1CCCC[C@@H](NC(=O)C2CCCN2)C1=O` (some centres not stated), the Increase rises from 4.6% to 30%.
